# Screening data (PubChem)
# Many of the other results were omitted from the sample, so hits are more common in it than they were.
# KCC2 mod: modulates chloride dependent transport by human KCC2; 2.2% of 190,000 active; B-score of Tl+ flux slope (higher = more flux/activation; lower = inhibition) at 10 µM; KCC2 cells, thallium flux FluoZin-2 fluorescence; Q9H2X9;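 active = thallium flux slope and its plate-corrected score both differing from the plate sample mean at a set confidence after two filtering rounds, in either direction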;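 also: slope of fluorescence scaled to starting intensity during 10 to 20 s after thallium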
# ABCB6 inh 2: human ABCB6 transporter inhibition; Q9NP58; K562-ABCB6 porphyrin accumulation, flow cytometry, 1 h; active compounds read low; fluorescence ratio to DMSO, % at 10 µM; 0.19% of 360,000 active; AID 602162;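 active = fluorescence ratio to DMSO below 75%, the collection mean minus 3 SD; inconclusive = too few cells collected in the well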;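 also: signal is porphyrin accumulated inside mitochondria; lower ratio means ABCB6 inhibition with less porphyrin fluorescence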
# V-ATPase pH: regulators of yeast V-ATPase proton transport; S. cerevisiae, pHLuorin cytosolic pH fluorescence; response, % at 10 µM; 0.37% of 350,000 active; in the data active = response mostly above about 7.3%, no sharp cut-off; inactive = mostly below about 5.4%; also: actives read high
# Dynein transport: dynein cargo transport inhibition; 3617.4 mouse cells, GR-EGFP nuclear translocation imaging; test concentration mostly 20 µM; stimulated with dexamethasone, 1 µM; active compounds read low; z-score, hits read low; 0.47% of 220,000 active; AID 1381;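 active = plate z-score of nuclear minus cytoplasmic receptor signal below a set negative limit, without overly bright fluorescence or cell loss, cut at about -3.5 in these data, passing the limit was not always enough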;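 also: z-score of nuclear minus cytoplasmic ring GR-EGFP intensity difference per well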
#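 Buffer or medium: tet-free medium with charcoal-stripped serum / Also added: dexamethasone agonist, 1.0 µM final, for 30 min / Timing: induction 48 h, compound 1 h, agonist 30 min / Measured by: high-content fluorescence imaging after fixation / Read-out: nuclear-to-cytoplasmic GR-EGFP distribution per well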
# pCIP destab: lowers stability of the mouse p/CIP coactivator protein; Q05BA5; F442A p/CIP-EGFP cells, EGFP fluorescence, 16 h; decrease of EGFP signal, % at 10 µM; 0.01% of 290,000 active; AID 1984;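 active = EGFP signal decrease of at least 30% at 10 µM or well 3 SD below plate mean, unless failing retest; inactive = the rest, including hits failing retest or dose response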
# KCC2 sec1: KCC2 (human) modulation, secondary assay | shares compounds with KCC2 mod | HEK293-KCC2, thallium flux, FluoZin2 fluorescence; active compounds read high | normalised thallium flux (F/F0 slope) at 10 µM | 15% of 3,700 active;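 active = thallium flux slope above the same plate's solvent-only control mean plus 3 SD; inconclusive = the two replicate wells disagree; inactive = no significant difference from solvent-only control wells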
# KCC2 bumet counter: bumetanide-insensitive thallium flux in KCC2 cells with ouabain, counter-screen; shares compounds with KCC2 mod; HEK293-KCC2 + bumetanide/ouabain, thallium flux FluoZin2; active compounds read high; normalized thallium flux at 10 µM; 49% of 3,700 active;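 active = thallium entry rate above the same plate's blocked-transporter control wells by more than 3 SD; inconclusive = the two repeat wells disagree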;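 also: raw slope of fluorescence over initial fluorescence between 10 and 20 s after thallium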
# KCC2 sec2: KCC2 (human) modulation, second secondary assay; shares compounds with KCC2 mod; HEK293-KCC2, thallium flux FluoZin2 fluorescence; actives lie on both sides; F/F0 rise rate, 10–20 s post-thallium; normalized thallium flux at 10 µM; 23% of 3,700 active;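 active = thallium flux slope more than 3 SD above or below the plate's solvent-only control mean, mostly below; inconclusive = the two repeat wells disagreed; inactive = no significant shift from solvent-only controls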
# HEK293 Tl flux: counter-screen for KCC2 modulators: effect in parental HEK293 cells; shares compounds with KCC2 mod; thallium flux FluoZin2, ouabain; baseline-ratio fluorescence slope, 10–20 s after thallium; thallium flux rate (normalised fluorescence) at 10 µM; 46% of 3,700 active; AID 1716;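 active = thallium flux rate significantly above the same plate's solvent-only control wells, beyond their mean plus 3 SD; inconclusive = the two replicate wells gave conflicting results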
# KCC2 ouabain: modulates human KCC2 on retest with ouabain | HEK293-KCC2, thallium flux FluoZin2 fluorescence; bidirectional: low = inhibitor, high = activator | AID 1717 | shares compounds with KCC2 mod | 48% of 3,700 active | raw Tl+ flux slope (below DMSO = inhibition, above = activation) at 10 µM;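 active = thallium flux slope beyond 3 SD from same-plate DMSO control mean in most replicates, usually higher, sometimes lower; inconclusive = repeat tests gave conflicting results; inactive = no significant difference from controls in most replicates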;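 also: slope of initial-normalized fluorescence between seconds 10 and 20 after thallium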
# HEK293 Tl flux2: parental HEK flux effect, counter-screen 2. shares compounds with KCC2 mod. thallium flux slope at 10 µM. HEK293 parental, thallium flux FluoZin-2 fluorescence slope. 33% of 3,700 active;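 active = thallium flux slope above the same plate's solvent-control mean plus 3 SD in both duplicate wells; inconclusive = duplicate wells that disagreed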;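 also: run without ouabain in cells lacking the KCC2 cotransporter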
# A number is an active result; - = inactive; ? = inconclusive; . = no result given.
SMILES,KCC2 mod,ABCB6 inh 2,V-ATPase pH,Dynein transport,pCIP destab,KCC2 sec1,KCC2 bumet counter,KCC2 sec2,HEK293 Tl flux,KCC2 ouabain,HEK293 Tl flux2
O=c1c2oc3ccccc3c2[nH]c(=S)n1-c1ccc(F)cc1,-,-,-,-,-,.,.,.,.,.,.
O=C(CCNC(=O)c1ccccc1Cl)Nc1nc(-c2ccc(F)cc2)cs1,-4.2,-,-,-,-,-,-,-,-,0.014,-
O=C(CSc1nnc(-c2c[nH]c3ccccc23)o1)N1CCCCC1,-3.1,-,-,-,-,-,?,0.029,-,0.021,-
Cc1cccc(OCc2nc(-c3cccnc3)no2)c1,-,-,-,-,-,.,.,.,.,.,.
O=C(Cc1cccs1)NNC(=S)NCc1ccc(Cl)cc1,-,-,-,-,-,.,.,.,.,.,.
O=C1CNC(=S)N1Cc1cccc(Cl)c1,.,-,-,.,-,.,.,.,.,.,.
O=C(N/N=C\c1ccncc1)c1ccccc1O,-,-,-,-,-,.,.,.,.,.,.
Cc1ccc(OCC(=O)NC(=S)Nc2ccc(Br)cn2)cc1,31,-,-,-,-,0.013,0.032,-,0.058,0.037,0.022
COc1ccc(NC(=O)CCC(=O)c2cccs2)c(OC)c1,.,-,-,.,-,.,.,.,.,.,.
COc1cc(/C=C/c2noc(-c3ccccc3O)n2)ccc1OC(C)=O,-5.5,-,-,-,-,-,-,-,-,-,-
CN1C(C(=O)NCCc2cccs2)CC2Cn3c(nc4cc5ccccc5cc43)C21 (stereo not drawn),-2.82,-,-,-,-,-,-,-,-,-,-
N#C/C(=C\c1ccc(-c2cccc([N+](=O)[O-])c2)o1)C(=O)Nc1nc(-c2cccs2)cs1,4,-,-,-,-,-,0.0099,-,0.018,?,-
Cn1c(SCC(=O)c2cc(Cl)c(Cl)s2)nnc1-c1ccco1,-5.32,-,-,-,-,-,0.0301,-,0.0223,-,0.0168
Cc1nc(N)sc1N=Nc1ccc(Br)cc1,-,-,-,-,-,.,.,.,.,.,.
COC(=O)C(NNc1ccc(F)cc1)(NC(=O)c1ccccc1)C(F)(F)F (stereo not drawn),-,-,-,-,-,.,.,.,.,.,.
COC(=O)c1sccc1NC(=O)CSc1ccccc1NS(=O)(=O)c1ccc(Br)cc1,3.5,-,-,.,-,-,0.013,-,0.016,-,0.013
O=C(N/N=C/c1ccco1)c1cc(-c2ccccc2)nc2ccccc12,.,-,-,.,-,.,.,.,.,.,.
CN(C)C(=S)NC(=O)C12CC3CC(C)(CC(C)(C3)C1)C2,17,-,-,-,-,?,0.039,-,0.016,0.025,0.02
CCCCCSc1nnc(-c2cc(Br)ccc2N)c(=O)[nH]1,.,-,-,-,-,-,?,-,?,?,-
c1coc(-c2nnc3sc(Cc4cccs4)nn23)c1,.,-,-,-,-,-,-,-,-,?,-
CN(C(=S)NC(=O)C1CCCC1)c1ccccc1,.,-,.,.,.,.,.,.,.,.,.
CN(C)S(=O)(=O)c1ccc(C(=O)NCc2nnc(SCC(=O)c3ccccc3)o2)cc1,.,-,-,.,-,.,.,.,.,.,.
Cc1[nH][nH]c(=O)c1C(c1ccc(-c2ccc(Cl)c(Cl)c2)o1)c1c(C)[nH][nH]c1=O,-3.9,-,-,-,-,-,-,0.022,-,0.015,-
COc1cc(NC(=O)Nc2nc(C(N)Cc3ccc(C(F)(F)F)cc3)cs2)cc(OC)c1OC (stereo not drawn),.,-,.,.,.,.,.,.,.,.,.
